Data published in ChEMBL document CHEMBL2086236, “Discovery of pyrrolo[3,2-c]quinoline-4-one derivatives as novel hedgehog signaling inhibitors” (Bioorg Med Chem, 2012).

Assays:
[1] = Clearance in human hepatic microsomes by LC-MS/MS analysis; format: ADME, Microsome; details: liver microsomes, read-out: CLH
Procedure, shortened: (§1)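 Liver microsomes (0.2 mg protein/mL) were incubated with 1 µmol/L test compound in 50 mmol/L potassium phosphate, pH 7.4. The reaction was started with an NADPH-generating system (MgCl₂, glucose-6-phosphate, β-NADP+, G6P dehydrogenase) added at 20% of the reaction volume. Clearance was reported in µL/min/mg.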

Sonic hedgehog protein = Sonic hedgehog protein (Mus musculus, UniProt Q62226); test: Inhibition of recombinant mouse Shh expressed in […] assessed as inhibition of Gli1 expression after 48 hrs by luciferase reporter gene assay; format: cell-based, NIH/3T3
Procedure, shortened: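 NIH3T3 cells stably carrying a Gli-luciferase reporter (kept in DMEM/10% FBS, 500 µg/mL G418) were seeded on collagen-coated plates overnight. Compounds (final 0.03–1000 nM, n = 4 wells) were added with recombinant mouse Shh-N at final 1 µg/mL in 5.8% FBS, then incubated 48 h. Controls were 0.1% DMSO ± Shh-N (n = 10). Read-out was luciferase luminescence; IC50 is the mean of four measurements.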

[2] = Clearance in mouse hepatic microsomes by LC-MS/MS analysis; format: ADME, Microsome; details: liver microsomes, read-out: CLH; procedure, shortened: as §1
[3] = target: Voltage-gated inwardly rectifying potassium channel KCNH2 (Homo sapiens, UniProt Q12809); test: inhibition of human ERG
[4] = Antitumor activity against Ptch+/- p53-/- double-mutant mouse medulloblastoma allograft model assessed as tumor growth rate at 6.25 mg/kg, po bid for 2 weeks measured up to 21 days relative to control; format: functional, Medulloblastoma cell
Procedure, shortened: (§2)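 Nude mice carrying subcutaneous Ptch+/- p53-/- medulloblastoma allografts (passaged in vivo) were dosed orally twice daily for 2 weeks, suspended in 0.5% methylcellulose, vs vehicle, once tumors reached an average of 150–250 mm³. Tumors were measured by caliper, with V = (a × b²)/2. T/C% = mean treated (Vend−Vstart)/control (Vend−Vstart) × 100. Body weight was followed. Points are mean SD of duplicates; 1-tailed Dunnett's test vs controls.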

Mus musculus [5] = test: In vivo inhibition of Shh signalling in mouse xenografted with PAN-04 cells assessed as Gli1 expression at 25 mg/kg, po bid measured after 24 hrs post first dose relative to control; values are per cent of control; details: PAN-04, po
[6] = Binding affinity to human Smo expressed in 293T cells after 1 hr by fluorescence analysis; format: cell-based
Procedure, shortened: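 293T cells were transiently transfected overnight with HA-tagged human Smo, then plated at 6×10⁴ cells/well. Compounds (final 0.03–1000 nM) were incubated 1 h with 2 nM BODIPY-cyclopamine, n = 3 wells per concentration. Media or excess unlabelled cyclopamine set the 0%/100% inhibition controls (n = 5). Cell fluorescence was read by flow cytometry after Versene detachment.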

Mus musculus [7] = test: Toxicity against Ptch+/- p53-/- double-mutant mouse medulloblastoma allograft model assessed as body weight loss at 6.25 mg/kg, po bid for 2 weeks; format: organism-based; design: dose 6.25 mg/kg, route oral; details: in vivo, 336 h; procedure, shortened: as §2

Sonic hedgehog protein, sequence (Q62226 25-198 limits assumed): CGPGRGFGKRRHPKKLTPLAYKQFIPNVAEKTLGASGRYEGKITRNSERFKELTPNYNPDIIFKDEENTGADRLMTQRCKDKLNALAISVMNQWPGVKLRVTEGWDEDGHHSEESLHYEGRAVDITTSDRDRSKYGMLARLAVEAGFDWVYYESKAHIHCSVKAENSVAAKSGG
Voltage-gated inwardly rectifying potassium channel KCNH2, sequence (Q12809 whole entry): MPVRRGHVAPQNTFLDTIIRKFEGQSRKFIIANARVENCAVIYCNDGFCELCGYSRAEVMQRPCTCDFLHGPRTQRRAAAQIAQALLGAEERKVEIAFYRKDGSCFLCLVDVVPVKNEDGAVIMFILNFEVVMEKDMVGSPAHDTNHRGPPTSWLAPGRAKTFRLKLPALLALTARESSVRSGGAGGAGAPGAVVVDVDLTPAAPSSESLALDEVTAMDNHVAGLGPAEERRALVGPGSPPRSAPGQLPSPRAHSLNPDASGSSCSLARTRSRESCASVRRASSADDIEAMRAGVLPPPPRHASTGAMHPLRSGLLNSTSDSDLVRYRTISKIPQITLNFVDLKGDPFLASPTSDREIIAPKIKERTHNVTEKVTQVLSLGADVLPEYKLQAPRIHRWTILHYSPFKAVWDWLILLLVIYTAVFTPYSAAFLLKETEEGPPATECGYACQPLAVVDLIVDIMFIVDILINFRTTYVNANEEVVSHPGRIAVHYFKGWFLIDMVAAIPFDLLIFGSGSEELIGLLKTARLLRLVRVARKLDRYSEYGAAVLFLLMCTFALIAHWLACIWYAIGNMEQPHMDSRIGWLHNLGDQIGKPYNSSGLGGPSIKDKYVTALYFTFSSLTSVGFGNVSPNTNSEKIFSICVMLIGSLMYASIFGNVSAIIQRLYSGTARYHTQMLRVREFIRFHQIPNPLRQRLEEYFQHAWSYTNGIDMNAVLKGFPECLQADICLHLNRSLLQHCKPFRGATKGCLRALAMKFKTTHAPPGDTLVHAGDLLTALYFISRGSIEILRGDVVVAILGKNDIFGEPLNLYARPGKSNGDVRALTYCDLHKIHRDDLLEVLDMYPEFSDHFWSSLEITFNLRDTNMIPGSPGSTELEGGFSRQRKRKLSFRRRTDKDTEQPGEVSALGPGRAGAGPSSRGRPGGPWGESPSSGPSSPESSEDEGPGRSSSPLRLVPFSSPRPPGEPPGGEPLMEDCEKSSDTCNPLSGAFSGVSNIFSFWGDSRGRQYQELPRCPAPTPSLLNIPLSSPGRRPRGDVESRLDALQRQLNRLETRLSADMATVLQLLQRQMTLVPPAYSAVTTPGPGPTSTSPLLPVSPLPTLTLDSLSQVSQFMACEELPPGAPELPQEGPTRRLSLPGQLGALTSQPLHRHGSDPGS

SMILES	microsomal CLint [1] [µL/min/mg]	IC50 (Sonic hedgehog protein) [nM]	microsomal CLint [2] [µL/min/mg]	inhibition (INH) [3]	Activity [4] [%]	level, % of control at 25 mg/kg (Mus musculus [5]) [%]	IC50 [6] [nM]	Activity (Mus musculus [7])
CCC(=O)Cn1c(=O)c2c(OC)c(C(=O)NC3CCN(CCO)CC3)n(C)c2c2ccccc21	3	> 100	< 1					
COc1c(C(=O)NCCN2CCCC2)sc2c1c(=O)n(CC(=O)c1ccccc1)c1ccccc21		5.1						
COc1c(C(=O)NCCN2CCCC2)oc2c1c(=O)n(CC(=O)c1ccccc1)c1ccccc21		> 1000						
COc1c(C(=O)NCCN2CCCC2)n(C)c2c1c(=O)n(CC(=O)c1ccccc1)c1ccccc21	14	2.9	95					
CCOc1c(C(=O)NCCN2CCCC2)n(C)c2c1c(=O)n(CC(=O)c1ccccc1)c1ccccc21	26	7	155					
COc1c(C(=O)NCCN2CCCCC2)n(C)c2c1c(=O)n(CC(=O)c1ccccc1)c1ccccc21	30	9.6	192					
COc1c(C(=O)NCCN2CCOCC2)n(C)c2c1c(=O)n(CC(=O)c1ccccc1)c1ccccc21	73	22	237					
COc1c(C(=O)NC2CCNCC2)n(C)c2c1c(=O)n(CC(=O)c1ccccc1)c1ccccc21	2	21	10					
COc1c(C(=O)NC2CCN(CCO)CC2)n(C)c2c1c(=O)n(CC(=O)c1ccccc1)c1ccccc21	6	6.6	9	Active				
COc1c(C(=O)NC2CCN(C(=O)CO)CC2)n(C)c2c1c(=O)n(CC(=O)c1ccccc1)c1ccccc21	< 1	4.6	11	Not Active	3	5	41	Non-toxic
COc1c(C(=O)NC2CCN(CCO)CC2)n(C)c2c1c(=O)n(CCc1ccccc1)c1ccccc21	72	150	48					
